ChEMBL document CHEMBL1153588, “DNA sequence selectivity of hairpin polyamide turn units” (Bioorg Med Chem Lett, 2009)

Key:
Type in all cases: nucleic-acid assay
[1] = test system: Nucleic Acid; assay: Binding affinity to 11mer DNA duplex 5'-CTATGGTAGAC-3' assessed as change in melting temperature by spectroscopic analysis
Method in brief: (§1)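 Duplex melting temperatures were measured on a spectrophotometer with a thermo-controlled cell holder in 10 mM sodium cacodylate buffer.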

[2] = test system: Nucleic Acid; assay: Binding affinity to 5'-ATGGTT-3' in Escherichia coli pCDMF6 by DNase1 foot-printing titration method
Method in brief: (§2)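 The plasmid target was built by ligating an annealed synthetic oligonucleotide pair carrying the tandem match sites. A primer was 5'-end-labelled with ³²P, and binding was measured by DNase I footprinting titrations.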

[3] = test system: Nucleic Acid; assay: Binding affinity to 5'-ATGGTA-3' in Escherichia coli pCDMF6 by DNase1 foot-printing titration method; method in brief: as §2
[4] = test system: Nucleic Acid; assay: Binding affinity to 5'-ATGGTTC-3' in Escherichia coli pCDMF6 by DNase1 foot-printing titration method; method in brief: as §2
[5] = test system: Nucleic Acid; assay: Binding affinity to 5'-ATGGTG-3' in Escherichia coli pCDMF6 by DNase1 foot-printing titration method; method in brief: as §2
[6] = test system: Nucleic Acid; assay: Binding affinity to 11mer DNA duplex 5'-CTCTGTTACCA-3' assessed as change in melting temperature by spectroscopic analysis; method in brief: as §1
[7] = test system: Nucleic Acid; assay: Binding affinity to 11mer DNA duplex 5'-CTATGTTACCA-3' assessed as change in melting temperature by spectroscopic analysis; method in brief: as §1
[8] = test system: Nucleic Acid; assay: Binding affinity to 11mer DNA duplex 5'-CTCTGGCACAC-3' assessed as change in melting temperature by spectroscopic analysis; method in brief: as §1

Row | SMILES | ΔTm [1] [°C] | Ka [2] | Ka [3] | Ka [4] [×10⁷ /M] | Ka [5] [×10⁷ /M] | other results
1 | CN(C)CCCNC(=O)CCNC(=O)c1cc(NC(=O)c2cc(NC(=O)c3cc(NC(=O)C[C@H](N)CNC(=O)c4cc(NC(=O)c5nc(NC(=O)c6nccn6C)cn5C)cn4C)cn3C)cn2C)cn1C | 14.7 | 1.1 ×10⁹ /M | 1.3 ×10⁹ /M | 6 | < 1 | 
2 | CN(C)CCCNC(=O)CCNC(=O)c1cc(NC(=O)c2cc(NC(=O)c3cc(NC(=O)C[C@H](N)CNC(=O)c4cc(NC(=O)c5cc(NC(=O)c6nccn6C)cn5C)cn4C)cn3C)cn2C)cn1C |  |  |  |  |  | ΔTm [6]: 11.6 °C; ΔTm [7]: 17 °C
3 | CC(=O)N[C@@H](CNC(=O)c1cc(NC(=O)c2nc(NC(=O)c3nccn3C)cn2C)cn1C)CC(=O)Nc1cc(C(=O)Nc2cc(C(=O)Nc3cc(C(=O)NCCC(=O)NCCCN(C)C)n(C)c3)n(C)c2)n(C)c1 | 12.2 | 2 ×10⁹ /M | 5.2 ×10⁹ /M | 8.9 | < 1 | 
4 | CN(C)CCCNC(=O)CCNC(=O)c1cc(NC(=O)c2cc(NC(=O)c3cc(NC(=O)[C@H](N)CCNC(=O)c4cc(NC(=O)c5cc(NC(=O)c6nccn6C)cn5C)cn4C)cn3C)cn2C)cn1C |  |  |  |  |  | ΔTm [6]: 10.9 °C; ΔTm [7]: 15.9 °C
5 | CN(C)CCCNC(=O)CCNC(=O)c1cc(NC(=O)c2cc(NC(=O)c3nc(NC(=O)C[C@H](N)CNC(=O)c4cc(NC(=O)c5nc(NC(=O)c6nccn6C)cn5C)cn4C)cn3C)cn2C)cn1C |  |  |  |  |  | ΔTm [8]: 6 °C
6 | CN(C)CCCNC(=O)CCNC(=O)c1cc(NC(=O)c2cc(NC(=O)c3nc(NC(=O)C[C@@H](N)CNC(=O)c4cc(NC(=O)c5nc(NC(=O)c6nccn6C)cn5C)cn4C)cn3C)cn2C)cn1C |  |  |  |  |  | ΔTm [8]: 6.7 °C
7 | CN(C)CCCNC(=O)CCNC(=O)c1cc(NC(=O)c2cc(NC(=O)c3cc(NC(=O)CCCNC(=O)c4cc(NC(=O)c5nc(NC(=O)c6nccn6C)cn5C)cn4C)cn3C)cn2C)cn1C | 9.2 | 2.1 ×10⁸ /M | 2 ×10⁸ /M | < 1 | < 1 | 
8 | CN(C)CCCNC(=O)CCNC(=O)c1cc(NC(=O)c2cc(NC(=O)c3nc(NC(=O)[C@H](N)CCNC(=O)c4cc(NC(=O)c5nc(NC(=O)c6nccn6C)cn5C)cn4C)cn3C)cn2C)cn1C |  |  |  |  |  | ΔTm [8]: 8.3 °C
9 | CN(C)CCCNC(=O)CCNC(=O)c1cc(NC(=O)c2cc(NC(=O)c3cc(NC(=O)C[C@@H](N)CNC(=O)c4cc(NC(=O)c5cc(NC(=O)c6nccn6C)cn5C)cn4C)cn3C)cn2C)cn1C |  |  |  |  |  | ΔTm [6]: 13 °C; ΔTm [7]: 18 °C

Further lines, with some results ahead:

Row | ΔTm [1] [°C] | Ka [2] | Ka [3] | Ka [4] [×10⁷ /M] | Ka [5] [×10⁷ /M] | SMILES | other results
10 | 7.9 |  |  |  |  | CN(C)CCCNC(=O)CCNC(=O)c1cc(NC(=O)c2cc(NC(=O)c3cc(NC(=O)[C@@H](F)CCNC(=O)c4cc(NC(=O)c5nc(NC(=O)c6nccn6C)cn5C)cn4C)cn3C)cn2C)cn1C | 
11 | 14.9 | 3.3 ×10⁹ /M | 1.8 ×10⁹ /M | 5 | < 1 | CN(C)CCCNC(=O)CCNC(=O)c1cc(NC(=O)c2cc(NC(=O)c3cc(NC(=O)C[C@@H](N)CNC(=O)c4cc(NC(=O)c5nc(NC(=O)c6nccn6C)cn5C)cn4C)cn3C)cn2C)cn1C | 
12 | 10.1 | 3.2 ×10⁸ /M | 2.1 ×10⁸ /M | < 1 | < 1 | CC(=O)N[C@H](CCNC(=O)c1cc(NC(=O)c2nc(NC(=O)c3nccn3C)cn2C)cn1C)C(=O)Nc1cc(C(=O)Nc2cc(C(=O)Nc3cc(C(=O)NCCC(=O)NCCCN(C)C)n(C)c3)n(C)c2)n(C)c1 | 
13 | 8.3 |  |  |  |  | CN(C)CCCNC(=O)CCNC(=O)c1cc(NC(=O)c2cc(NC(=O)c3cc(NC(=O)[C@H](F)CCNC(=O)c4cc(NC(=O)c5nc(NC(=O)c6nccn6C)cn5C)cn4C)cn3C)cn2C)cn1C | 
14 | 10 |  |  |  |  | CN(C)CCCNC(=O)CCNC(=O)c1cc(NC(=O)c2cc(NC(=O)c3cc(NC(=O)[C@H](O)CCNC(=O)c4cc(NC(=O)c5nc(NC(=O)c6nccn6C)cn5C)cn4C)cn3C)cn2C)cn1C | 
15 | 5.8 |  |  |  |  | CN(C)CCCNC(=O)CCNC(=O)c1cc(NC(=O)c2cc(NC(=O)c3cc(NC(=O)[C@@H](O)CCNC(=O)c4cc(NC(=O)c5nc(NC(=O)c6nccn6C)cn5C)cn4C)cn3C)cn2C)cn1C | 
16 | 14.7 | 1.6 ×10⁹ /M | 1.7 ×10⁹ /M | 3.9 | < 1 | CN(C)CCCNC(=O)CCNC(=O)c1cc(NC(=O)c2cc(NC(=O)c3cc(NC(=O)[C@H](N)CCNC(=O)c4cc(NC(=O)c5nc(NC(=O)c6nccn6C)cn5C)cn4C)cn3C)cn2C)cn1C | 
